Reference: ChEMBL document CHEMBL4325839, “Design, synthesis and biological evaluations of quaternization harman analogues as potential antibacterial agents” (Eur J Med Chem, 2018)

Key:
Type in all cases: functional
Staphylococcus aureus [1] = test: Antibacterial activity against Staphylococcus aureus CGMCC 1.8721 after 12 to 14 hrs by double dilution method
Staphylococcus aureus [2] = test: Antibacterial activity against methicillin-resistant Staphylococcus aureus ATCC 43300 after 12 to 14 hrs by double dilution method
How it was run: (§1)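 Broth double-dilution MIC per NCCLS. Bacteria at 1×10^6 CFU/mL in Luria-Bertani medium. Compounds dissolved in DMSO as stock, then diluted in medium to 200, 100, 50, 25, 12.5, 6.25 and 3.125 nmol/mL (DMSO <0.5%); some also tested at 256–1 µg/mL. Incubated at 37 °C for 12–14 h. MIC read as lowest concentration giving visible growth inhibition.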

Bacillus cereus = test: Antibacterial activity against Bacillus cereus CGMCC 1.1846 after 12 to 14 hrs by double dilution method
Escherichia coli = test: Antibacterial activity against Escherichia coli CGMCC 1.1636 after 12 to 14 hrs by double dilution method
Bacillus subtilis = test: Antibacterial activity against Bacillus subtilis 769 after 12 to 14 hrs by double dilution method
Ralstonia solanacearum = test: Antibacterial activity against Ralstonia solanacearum CGMCC 1.12711 measured after 12 to 14 hrs by double dilution method; how it was run: as §1

SMILES | MIC (Staphylococcus aureus [1]) | MIC (Staphylococcus aureus [2]) | MIC (Bacillus cereus) | MIC (Escherichia coli) | MIC (Bacillus subtilis) | MIC (Ralstonia solanacearum)
COc1ccc2[nH]c3c(-c4ccco4)nccc3c2c1 | > 200 µM | > 200 µM | > 200 µM | > 200 µM | > 200 µM | > 200 µM
COc1ccc2[nH]c3c(-c4ccccn4)nccc3c2c1 | > 200 µM | > 200 µM | > 200 µM | > 200 µM | > 200 µM | > 200 µM
COC(=O)c1ccc(-c2c3[nH]c4ccc(OC)cc4c3cc[n+]2Cc2ccccc2)cc1 | 100 µM | 200 µM | 200 µM | > 200 µM | 100 µM | 100 µM
c1ccc(-c2nccc3c2[nH]c2ccccc23)nc1 | > 200 µM | > 200 µM | > 200 µM | > 200 µM | > 200 µM | > 200 µM
Cc1ccc(C[n+]2ccc3c([nH]c4ccccc43)c2-c2ccccn2)cc1 | 25 µM | 50 µM | 100 µM | > 200 µM | 100 µM | 50 µM
FC(F)(F)c1ccc(C[n+]2ccc3c([nH]c4ccccc43)c2-c2ccccn2)cc1 | 25 µM | 50 µM | 100 µM | > 200 µM | 50 µM | 50 µM
COC(=O)c1ccc(-c2c3[nH]c4ccc(OC)cc4c3cc[n+]2Cc2cccc(Br)c2)cc1 | 50 µM | 50 µM | 75 µM |  | 25 µM | 25 µM
COC(=O)c1ccc(-c2c3[nH]c4ccc(OC)cc4c3cc[n+]2Cc2ccccc2F)cc1 | 200 µM | 200 µM | 200 µM |  | 100 µM | 150 µM
COC(=O)c1ccc(-c2nccc3c2[nH]c2ccccc23)cc1 | > 200 µM | > 200 µM | > 200 µM | > 200 µM | > 200 µM | > 200 µM
c1ccc(C[n+]2ccc3c([nH]c4ccccc43)c2-c2ccco2)cc1 | 100 µM | 100 µM | > 200 µM | > 200 µM | 100 µM | 100 µM
COC(=O)c1ccc(-c2c3[nH]c4ccc(OC)cc4c3cc[n+]2Cc2ccc(F)cc2)cc1 | 100 µM | 200 µM | 200 µM |  | 75 µM | 150 µM
COC(=O)c1ccc(-c2c3[nH]c4ccccc4c3cc[n+]2Cc2ccc(C)cc2)cc1 | 50 µM | 50 µM | 100 µM | 200 µM | 50 µM | 50 µM
c1ccc(C[n+]2ccc3c([nH]c4ccccc43)c2-c2ccccn2)cc1 | > 200 µM | > 200 µM | > 200 µM | > 200 µM | > 200 µM | > 200 µM
COC(=O)c1ccc(-c2c3[nH]c4ccccc4c3cc[n+]2Cc2ccccc2)cc1 | 100 µM | 200 µM | 200 µM | > 200 µM | 100 µM | 100 µM
COC(=O)c1ccc(-c2c3[nH]c4ccc(OC)cc4c3cc[n+]2Cc2ccccc2Br)cc1 | 75 µM | 75 µM | 100 µM |  | 50 µM | 50 µM
COC(=O)c1ccc(-c2c3[nH]c4ccc(OC)cc4c3cc[n+]2Cc2ccc(Cl)cc2)cc1 | 50 µM | 100 µM | 50 µM |  | 50 µM | 37.5 µM
COC(=O)c1ccc(-c2c3[nH]c4ccc(OC)cc4c3cc[n+]2Cc2ccc(F)cc2F)cc1 | 100 µM | > 200 µM | 200 µM |  | 100 µM | 100 µM
COC(=O)c1ccc(-c2c3[nH]c4ccc(OC)cc4c3cc[n+]2Cc2cccc(F)c2)cc1 | 200 µM | 200 µM | 200 µM |  | 75 µM | 150 µM
COC(=O)c1ccc(-c2c3[nH]c4ccc(OC)cc4c3cc[n+]2Cc2ccc([N+](=O)[O-])cc2)cc1 | 100 µM | 200 µM | 200 µM |  | 200 µM | 100 µM
